MLL AF4-AF9 inh – MLL-AF4/AF9 protein interaction inhibition; inhibition, % at 10 µM; AID 651704; P42568; hit rate 0.47% among 350,000; AlphaScreen, biotin-AF4 peptide binding to FLAG-AF9;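 active = every replicate reaching a set inhibition limit, whatever the replicate mean, cut at about 25% in these data; inconclusive = mean inhibition reaches that limit but some replicates miss it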
Target sequence (P42568 whole entry, looked up): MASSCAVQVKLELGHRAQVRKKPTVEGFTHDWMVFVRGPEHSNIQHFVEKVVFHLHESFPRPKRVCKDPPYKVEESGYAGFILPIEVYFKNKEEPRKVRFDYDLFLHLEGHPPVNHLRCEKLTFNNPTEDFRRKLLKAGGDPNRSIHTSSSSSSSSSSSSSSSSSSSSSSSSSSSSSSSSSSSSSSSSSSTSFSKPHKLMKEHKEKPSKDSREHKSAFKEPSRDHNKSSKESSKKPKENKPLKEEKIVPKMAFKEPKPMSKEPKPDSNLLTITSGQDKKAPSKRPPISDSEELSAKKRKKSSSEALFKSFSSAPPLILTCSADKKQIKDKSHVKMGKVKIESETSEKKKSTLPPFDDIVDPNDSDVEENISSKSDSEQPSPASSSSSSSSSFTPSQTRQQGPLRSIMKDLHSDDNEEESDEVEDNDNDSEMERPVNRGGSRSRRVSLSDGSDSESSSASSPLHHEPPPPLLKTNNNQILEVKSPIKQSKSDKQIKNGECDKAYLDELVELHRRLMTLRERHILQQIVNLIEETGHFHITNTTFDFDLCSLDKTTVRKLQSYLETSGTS
PAX8 inh HTS – inhibitors of PAX8 transcriptional activity in RMG-I cells; RMG-I TPO-luciferase reporter, SteadyGlo, 24 h; inhibition, % at 12.6 µM; hit rate 1.2% among 360,000;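 active = mean replicate inhibition at least 60% with every replicate also reaching 60%; inconclusive = only one of the two criteria is met; inactive = mean below 60% and not all replicates reaching 60%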;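 also: luciferase light reporting Pax8 driven TPO promoter activity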
Xi reactivation – reactivates the inactive X chromosome in mouse fibroblasts; XiGFP mouse fibroblasts, % GFP-positive cells imaging, 3 d; cells co-treated with 5-aza-dC sensitizer; scaled so ellipticine positive control = 100%; activation, % at 7.58 µM; hit rate 0.055% among 360,000;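 active = mean normalized replicate activation at least 10% and every replicate at or above 10%; inconclusive = only one of the two criteria met; inactive = mean below 10% and not all replicates reach 10%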
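Assay system – SV40-immortalized XiGFP fibroblast cells, line 68-5-11 · Buffer or medium – DMEM supplemented with 5-aza-dC as sensitizing agent · Dosing – one concentration, pinned · Benchmarks – positive control ellipticine, 6 µM final · Times – 3 days compound exposure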
GSIS activator – primary screen for activators of insulin secretion dependent on glucose, INS-1E cells, GLuc reporter luminescence | INS-1E GLuc reporter insulin secretion, 2-3 h | activation, % at 16.6 µM | hit rate 0.61% among 370,000 | AID 743287;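 active = lowest replicate activation of at least 40%, so every replicate reaches that level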
PGC1a acetyl inh – lowers PGC1a acetylation signal in U2OS cells. AlphaScreen anti-acetyl-lysine; with virally co-expressed GCN5 acetyltransferase. inhibition, % at 15.6 µM. hit rate 0.17% among 350,000;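 active = every replicate shows inhibition of at least 40%; inconclusive = mean inhibition at least 40% but some replicate below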
EWS-Fli block – inhibitors of EWS/Fli oncoprotein transcriptional activity | A673 NR0B1-luciferase reporter, viability-normalised | inhibition, % at 12.6 µM | hit rate 0.67% among 350,000;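 active = mean inhibition of at least 50% after viability correction, with every replicate also passing that limit; inconclusive = mean reaches 50% but only one of two replicates passes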;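 also: firefly luciferase signal divided by Alamar Blue viability fluorescence both relative to DMSO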
COX5a expr inh – reduces COX5a expression driven by PGC-1a in C2C12 myotubes; shares compounds with PGC1a acetyl inh; maximal activity, %; C2C12 myotubes PGC-1a adenovirus, COX5a qPCR; AID 743461; 45 tested, under 10 active;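 active = fitted dose curve reaching 40% activity at or below the highest valid dose tested; inconclusive = flat fit between 30% and 70%, or an unusable fit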
AID743468 – change in PGC-1a target gene PDK4 expression, dose response, C2C12 myotubes, RT-qPCR, cherry-pick | AID 743468 | 45 tested, under 10 active | PDK4 expression increase, % at 19.5 µM | shares compounds with PGC1a acetyl inh | PGC-1a adenovirus, PDK4 mRNA qPCR;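 active = fitted curve reaching a 40% PDK4 expression rise at or below the top valid tested dose; inconclusive = no clear call, values can overlap the other calls; inactive = the rest, including shifts the wrong way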
AlphaScreen intf – interferes with the AlphaScreen assay signal; shares compounds with MLL AF4-AF9 inh; hit rate 45% among 530; AlphaScreen interference counter-screen, signal luminescence; AC50, µM (doses to about 12 µM); cut-off not given, nearly all actives have AC50 up to about 14 µM
Of the large screens only hits and unclear results are named; the others gave an inactive call (follow-up assays come after a bar, where shown). A selection: hits, their analogues and other compounds. The true share with any hit is near 2.1%.

CN(C)c1ccc(/C=C/C=C/c2sc3ccccc3[n+]2C)cc1	MLL AF4-AF9 inh 61, PAX8 inh HTS 84 | AlphaScreen intf 3.7µM
COC(=O)C[C@H]1CC[C@H]2NC[C@H](O)COC[C@@H]2O1	none
CCN(CC)c1ccc(C(=C2C=CC(=[N+](CC)CC)C=C2)c2ccccc2)cc1	MLL AF4-AF9 inh 76, PAX8 inh HTS 113 (no result: PGC1a acetyl inh) | AlphaScreen intf 1.1µM
CCn1nc(/C=C/c2ccccc2)nc2c(=O)n(C)c(=O)nc1-2	PAX8 inh HTS 94, PGC1a acetyl inh 69 | COX5a expr inh inactive | AID743468 inactive
COc1cc2c(c(OC)c1OC)-c1ccc(O)c(=O)cc1[C@@H](N)CC2	MLL AF4-AF9 inh 48 (no result: PAX8 inh HTS, Xi reactivation, GSIS activator) | AlphaScreen intf 7.6µM
O=C(CCN1CC1)OCCOC(=O)CCN1CC1	MLL AF4-AF9 inh inconclusive (no result: GSIS activator) | AlphaScreen intf inactive
CN(C)c1ccc(/C=C/c2cc[n+](C)c3ccccc23)cc1	MLL AF4-AF9 inh 41, PAX8 inh HTS 95 | AlphaScreen intf 2.9µM
CN(C)c1ccc(Cc2ccc(N(C)C)cc2)cc1	MLL AF4-AF9 inh 46 (no result: GSIS activator) | AlphaScreen intf 9.3µM
FC(F)(F)CN1C[C@@H]2N[C@H](C1)C2c1ccc(Br)cc1 (stereo not given in full)	none (no result: MLL AF4-AF9 inh, PAX8 inh HTS, PGC1a acetyl inh, EWS-Fli block)
COC(=O)[C@H]1[C@H](CO)[C@H]2Cn3c(ccc(C4=CCCC4)c3=O)[C@@H]1N2CC1CCCCC1	none (no result: PAX8 inh HTS, PGC1a acetyl inh)
CC1(C)CC(Nc2ccc(Nc3ccccc3)cc2)CC(C)(C)N1	MLL AF4-AF9 inh 76, PAX8 inh HTS 69 (no result: PGC1a acetyl inh) | AlphaScreen intf 13µM
CC[n+]1c(/C=C/N(C)c2ccccc2)sc2ccc(Cl)cc21	none (no result: MLL AF4-AF9 inh, PAX8 inh HTS, Xi reactivation, EWS-Fli block)
OC[C@@H]1Nc2ccc(C#Cc3cccnc3)cc2[C@H]2NCC[C@@H]12	none (no result: MLL AF4-AF9 inh, PAX8 inh HTS, PGC1a acetyl inh, EWS-Fli block)
Cc1ccc(OC(=O)N(C)C[C@H]2OCc3ccccc3-c3c(n(C)c4ccccc34)C(=O)N([C@H](C)CO)C[C@@H]2C)cc1	none (no result: PGC1a acetyl inh)
CN(C)c1ccc([P+](=O)c2ccc(N(C)C)cc2)cc1	none
Cc1cccc(S(=O)(=O)N2[C@@H]3Cn4c(ccc(-c5cccc(F)c5)c4=O)[C@H]2[C@@H](C(=O)O)[C@@H]3CO)c1	none (no result: MLL AF4-AF9 inh, PGC1a acetyl inh)
NC(N)=N/N=C/c1cn(-c2ccccc2)nc1-c1cccs1	MLL AF4-AF9 inh 31 (no result: GSIS activator, PGC1a acetyl inh) | AlphaScreen intf inactive
COc1ccc(OC(=O)N(C)C[C@H]2OCc3ccccc3-c3c(n(C)c4ccccc34)C(=O)N([C@@H](C)CO)C[C@H]2C)cc1	none
C=CCN1[C@@H]2CN(S(C)(=O)=O)C[C@H]1C2c1ccccc1 (stereo not given in full)	none (no result: MLL AF4-AF9 inh, PAX8 inh HTS, PGC1a acetyl inh, EWS-Fli block)
O=C(Cc1ccncc1)N1CCCCN2[C@H](CO)[C@@H](c3ccc(C#CC4(O)CCCC4)cc3)[C@@H]2C1	none (no result: EWS-Fli block)
CN1C2CCC1CC(OC(=O)CCN1CCCC1)C2 (stereo not given)	none (no result: PAX8 inh HTS, Xi reactivation, EWS-Fli block)
CC[n+]1c(/C=C/C=C/c2ccc(N(C)C)cc2)sc2ccccc21	MLL AF4-AF9 inh 86, PAX8 inh HTS 80 | AlphaScreen intf 1µM

Assay outcomes: PubChem, Broad Institute
